Assay results: ChEMBL document CHEMBL1152452, “Modifications incorporated in CpG motifs of oligodeoxynucleotides lead to antagonist activity of toll-like receptors 7 and 9” (2009)
Active and inactive are the calls of the source.

Tests used:
[1] = target: T1, Toll-like receptor 9 (Mus musculus) (UniProt Q9EQU3); experiment: Activation of mouse TLR9 expressed in HEK293 cells assessed as NF-kappaB level at 0.1 ug/mL after 18 hrs by reporter gene assay; assay type: cell-based
T1 sequence (whole entry): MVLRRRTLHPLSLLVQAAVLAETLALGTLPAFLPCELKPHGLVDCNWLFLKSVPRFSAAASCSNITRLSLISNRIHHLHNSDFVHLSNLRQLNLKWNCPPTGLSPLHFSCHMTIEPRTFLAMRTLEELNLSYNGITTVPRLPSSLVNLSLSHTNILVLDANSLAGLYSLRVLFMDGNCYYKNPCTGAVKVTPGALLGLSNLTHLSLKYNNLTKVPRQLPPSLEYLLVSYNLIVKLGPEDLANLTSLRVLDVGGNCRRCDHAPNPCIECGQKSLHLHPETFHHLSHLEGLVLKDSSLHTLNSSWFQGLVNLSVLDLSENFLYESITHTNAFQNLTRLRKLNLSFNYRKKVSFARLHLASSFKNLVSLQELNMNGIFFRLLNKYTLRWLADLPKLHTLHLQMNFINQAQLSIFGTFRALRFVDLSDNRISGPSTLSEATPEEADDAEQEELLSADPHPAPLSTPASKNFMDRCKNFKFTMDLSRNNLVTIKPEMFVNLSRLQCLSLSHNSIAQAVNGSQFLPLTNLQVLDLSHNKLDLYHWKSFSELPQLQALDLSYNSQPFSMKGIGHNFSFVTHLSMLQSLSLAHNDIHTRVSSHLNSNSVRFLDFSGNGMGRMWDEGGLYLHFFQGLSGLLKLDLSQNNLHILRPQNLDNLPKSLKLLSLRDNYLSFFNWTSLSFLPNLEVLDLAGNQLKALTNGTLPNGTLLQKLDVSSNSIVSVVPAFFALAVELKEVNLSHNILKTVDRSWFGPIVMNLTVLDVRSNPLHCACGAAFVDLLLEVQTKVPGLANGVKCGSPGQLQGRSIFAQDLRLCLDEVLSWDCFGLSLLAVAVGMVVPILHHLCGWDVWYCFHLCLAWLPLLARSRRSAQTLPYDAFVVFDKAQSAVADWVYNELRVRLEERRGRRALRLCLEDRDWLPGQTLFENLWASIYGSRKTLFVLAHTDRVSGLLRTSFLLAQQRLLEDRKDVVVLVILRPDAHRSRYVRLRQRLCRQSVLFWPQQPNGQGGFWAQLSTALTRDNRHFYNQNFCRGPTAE
Procedure, shortened: (§1)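 HEK293 cells stably expressing mouse TLR9 were transiently transfected with a SEAP reporter for 6 h, then stimulated with ODN at 0.1, 0.3 or 1 μg/mL for 18 h. Reporter expression is given as fold change in NF-κB activity over medium. Representative of two independent experiments.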

[2] = target: T1, Toll-like receptor 9 (Mus musculus); experiment: Activation of mouse TLR9 expressed in HEK293 cells assessed as NF-kappaB level at 0.3 ug/mL after 18 hrs by reporter gene assay; assay type: cell-based; procedure, shortened: as §1
[3] = target: T1, Toll-like receptor 9 (Mus musculus); experiment: Activation of mouse TLR9 expressed in HEK293 cells assessed as NF-kappaB level at 1 ug/mL after 18 hrs by reporter gene assay; assay type: cell-based; procedure, shortened: as §1
J774 = experiment: Activation of NF-kappaB in mouse J774 cells at 0.5 ug/ml after 1 hr by EMSA; assay type: cell-based
Procedure, shortened: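 Murine J774 macrophages in DMEM with 10% FBS and antibiotics, plated at 5×10^6 cells/well. ODNs were given alone or together for 1 h. For inhibition, the agonist ODN at 0.5 μg/mL was co-incubated with the modified ODN at 2.5 μg/mL. Nuclear extracts were resolved by EMSA on native polyacrylamide gels and read by autoradiography.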

Splenocyte [4] = experiment: Immunostimulatory activity in C57BL/6 mouse splenocytes assessed as induction of IL12 secretion after 24 hrs by sandwich ELISA; assay type: functional, cell-based
Procedure, shortened: (§2)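 C57BL/6 splenocytes (mice 5–8 weeks) at 5 × 10^6 cells/mL in RPMI complete medium. ODNs dissolved in PBS were added and the cells incubated at 37 °C for 24 h. Supernatant IL-12 or IL-6 was measured by sandwich ELISA. Runs were done two or three times, in duplicate per concentration.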

Splenocyte [5] = experiment: Immunostimulatory activity in C57BL/6 mouse splenocytes assessed as induction of IL6 secretion after 24 hrs by sandwich ELISA; assay type: functional, cell-based; procedure, shortened: as §2
Mus musculus [6] = experiment: Immunostimulatory activity in C57BL/6 mouse assessed as induction of MIP-1alpha level in serum at 2 mg/kg, sc after 2 hrs by Luminex multiplex assay; assay type: functional, organism-based; set-up: dose 2 mg/kg
Procedure, shortened: (§3)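 Female C57BL/6 mice, 5–6 weeks old, n = 3, received a single 2 mg/kg subcutaneous ODN injection in the right flank. Blood was taken by retro-orbital bleeding 2 h later. Naive mice served as baseline. Representative of three experiments.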

Mus musculus [7] = experiment: Immunostimulatory activity in C57BL/6 mouse assessed as induction of TNFalpha level in serum at 2 mg/kg, sc after 2 hrs by Luminex multiplex assay; assay type: functional, organism-based; set-up: dose 2 mg/kg; procedure, shortened: as §3
Mus musculus [8] = experiment: Immunostimulatory activity in C57BL/6 mouse assessed as induction of IL10 level in serum at 2 mg/kg, sc after 2 hrs by Luminex multiplex assay; assay type: functional, organism-based; set-up: dose 2 mg/kg; procedure, shortened: as §3
Mus musculus [9] = experiment: Immunostimulatory activity in C57BL/6 mouse assessed as induction of MCP1 level in serum at 2 mg/kg, sc after 2 hrs by Luminex multiplex assay; assay type: functional, organism-based; set-up: dose 2 mg/kg; procedure, shortened: as §3
Mus musculus [10] = experiment: Immunostimulatory activity in C57BL/6 mouse assessed as induction of KC level in serum at 2 mg/kg, sc after 2 hrs by Luminex multiplex assay; assay type: functional, organism-based; set-up: dose 2 mg/kg; procedure, shortened: as §3
Mus musculus [11] = experiment: Immunostimulatory activity in C57BL/6 mouse assessed as induction of IL12 level in serum at 2 mg/kg, sc after 2 hrs by sandwich ELISA; assay type: functional, organism-based; set-up: dose 2 mg/kg; procedure, shortened: as §3

Measured: Activity

Cc1cn([C@H]2C[C@H](OP(=O)(S)OC[C@H]3O[C@@H](n4ccc(N)nc4=O)C[C@@H]3OP(=O)(S)OC[C@H]3O[C@@H](n4cc(C)c(=O)[nH]c4=O)C[C@@H]3OP(=O)(S)OC[C@H]3O[C@@H](n4cnc5c(=O)[nH]c(N)nc54)C[C@@H]3OP(=O)(S)OC[C@H]3O[C@@H](n4cc(C)c(=O)[nH]c4=O)C[C@@H]3O)[C@@H](COP(=O)(S)O[C@H]3C[C@H](n4ccc(N)nc4=O)O[C@@H]3COP(=O)(S)O[C@H]3C[C@H](n4cc(C)c(=O)[nH]c4=O)O[C@@H]3COP(=O)(S)O[C@H]3C[C@H](n4cc(C)c(=O)[nH]c4=O)O[C@@H]3COP(=O)(S)O[C@H]3C[C@H](n4cnc5c(=O)[nH]c(N)nc54)O[C@@H]3COP(=O)(S)O[C@H]3C[C@H](n4ccc(N)nc4=O)O[C@@H]3COP(=O)(S)O[C@H]3C[C@H](n4cnc5c(N)ncnc54)O[C@@H]3COP(=O)(S)O[C@H]3C[C@H](n4cnc5c(=O)[nH]c(N)nc54)O[C@@H]3COP(=O)(S)O[C@H]3C[C@H](n4cc(C)c(=O)[nH]c4=O)O[C@@H]3COP(=O)(S)O[C@H]3C[C@H](n4ccc(N)nc4=O)O[C@@H]3COP(=O)(S)O[C@H]3C[C@H](n4cc(C)c(=O)[nH]c4=O)O[C@@H]3COP(=O)(S)O[C@H]3C[C@H](n4cnc5c(N)ncnc54)O[C@@H]3COP(=O)(S)O[C@H]3C[C@H](n4cc(C)c(=O)[nH]c4=O)O[C@@H]3COP(=O)(S)O[C@H]3C[C@H](n4ccc(N)nc4=O)O[C@@H]3CO)O2)c(=O)[nH]c1=O (some centres not stated)
active: [1] | [2] | [3] | J774 | Splenocyte [4] Dose-dependent effect | Splenocyte [5] Dose-dependent effect | Mus musculus [6] | Mus musculus [7] | Mus musculus [8] | Mus musculus [9] | Mus musculus [10] | Mus musculus [11]
